This is an account of results in ChEMBL document CHEMBL5036319, “Discovery of Novel Benzothiazepinones as Irreversible Covalent Glycogen Synthase Kinase 3β Inhibitors for the Treatment of Acute Promyelocytic Leukemia” (J Med Chem, 2021).

One test has as its system HL-60. Kind of test: Cytotoxicity against human HL-60 cells assessed as reduction in cell viability measured after 24 hrs by CCK-8 assay. The test is classed as functional, cell-based. Particulars: HL-60, 24 h. The essentials:
(§1)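 Cells were grown in RPMI-1640 or high-glucose DMEM with 10% FBS at 37 °C, 5% CO2, and seeded at 3 × 10^4 cells/well. Exposure was 24 h across serial concentrations (0−1000 μM in the screen). […] Three independent experiments, mean ± SEM.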
On the technique in general: Formazan colour is commonly taken as a measure of viable cells.

A further test relates to Raji. Kind of test: Cytotoxicity against human Raji cells assessed as reduction in cell viability measured after 24 hrs by CCK-8 assay. The test is classed as functional, cell-based. The essentials: as §1
The target of test [1] is Glycogen synthase kinase-3 alpha (Homo sapiens) (UniProt P49840). The test can be described thus: Inhibition of recombinant human GSK-3alpha at 100 uM by mobility shift assay relative to control.
Chain of Glycogen synthase kinase-3 alpha (Homo sapiens) (P49840 2-483 limits assumed): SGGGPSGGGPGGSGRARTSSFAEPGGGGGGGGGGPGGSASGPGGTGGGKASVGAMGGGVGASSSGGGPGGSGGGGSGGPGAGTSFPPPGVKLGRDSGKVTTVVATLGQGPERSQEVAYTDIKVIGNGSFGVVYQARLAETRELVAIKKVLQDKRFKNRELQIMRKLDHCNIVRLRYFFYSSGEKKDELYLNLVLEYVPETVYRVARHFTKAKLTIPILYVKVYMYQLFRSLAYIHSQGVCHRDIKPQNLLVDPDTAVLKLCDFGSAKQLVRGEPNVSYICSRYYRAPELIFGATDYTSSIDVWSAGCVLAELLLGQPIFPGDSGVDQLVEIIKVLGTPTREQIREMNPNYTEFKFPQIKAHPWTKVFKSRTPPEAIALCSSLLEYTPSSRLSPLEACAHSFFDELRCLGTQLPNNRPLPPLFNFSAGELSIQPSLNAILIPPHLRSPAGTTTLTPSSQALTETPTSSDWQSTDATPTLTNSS
Test [2] has as its target Glycogen synthase kinase-3 beta (Homo sapiens, UniProt P49841). The test can be described thus: Inhibition of recombinant human GSK-3beta using GS-2 peptide as substrate incubated for 30 mins in presence of ATP by kinase-glo luminescence assay. A general note: Kinase-Glo reads ATP consumption through a luciferase reaction.
The next test relates to MOLT-4. The test can be described thus: Cytotoxicity against human MOLT-4 cells assessed as reduction in cell viability measured after 24 hrs by CCK-8 assay. Format: functional, cell-based. Conditions: MOLT-4, 24 h. The method in brief:
as §1

Another test has as its system NB-4. Kind of test: Cytotoxicity against human NB-4 cells assessed as reduction in cell viability measured after 24 hrs by CCK-8 assay. Format: functional, cell-based. Conditions: NB-4, 24 h. The essentials:
as §1

The next test relates to NB4-DR1. The test can be described thus: Antiproliferative activity against human NB4-DR1 cells assessed as reduction in cell viability incubated for 24 hrs by CCK-8 assay. Format: functional, cell-based. Particulars: NB4-DR1, 24 h. The essentials: as §1

As usually defined, the pIC50 is −log10 of the IC50, conventionally taken in molar units. Usually inhibition stands for the share of the control response that was lost under treatment.

The structures appear in SMILES notation. pIC50: −log10 of the molar value.

Chain of Glycogen synthase kinase-3 beta (P49841 whole entry): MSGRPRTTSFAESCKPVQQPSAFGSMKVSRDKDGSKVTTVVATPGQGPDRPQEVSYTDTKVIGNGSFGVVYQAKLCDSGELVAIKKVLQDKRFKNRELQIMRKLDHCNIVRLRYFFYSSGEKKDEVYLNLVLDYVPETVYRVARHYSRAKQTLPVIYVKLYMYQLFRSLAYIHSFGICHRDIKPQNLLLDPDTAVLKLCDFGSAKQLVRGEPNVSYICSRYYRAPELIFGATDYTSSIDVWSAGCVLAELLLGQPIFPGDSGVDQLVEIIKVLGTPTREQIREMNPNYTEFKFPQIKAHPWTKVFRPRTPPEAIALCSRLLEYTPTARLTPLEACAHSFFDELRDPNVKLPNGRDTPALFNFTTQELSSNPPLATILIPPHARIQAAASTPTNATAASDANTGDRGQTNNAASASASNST

In the case of `C=CC(=O)N1C(=O)CC(c2ccc(Br)cc2)Sc2ccccc21` (stereo not drawn), the pIC50 was 3.90 in the test with HL-60; 4.29 with Raji; 5.19 in test [2]; 3.97 with MOLT-4; 4.23 with NB-4. Moreover, in test [1], the inhibition came out at 33.4%.

In the case of `CCC(=O)N1C(=O)CC(c2cccs2)Sc2ccccc21` (stereo not drawn), the pIC50 in test [2] was below 4.00.

With `C=CC(=O)N1C(=O)CC(c2ccccc2C(F)(F)F)Sc2ccccc21` (stereo not drawn), the negative logarithm of the IC50 (pIC50) with HL-60 is 4.02; in the test on Raji, 4.30; in test [2], 5.55; with MOLT-4, 4.07; with NB-4, 4.45. Further, in test [1], the inhibition stood at 32%.

In the case of `C=CC(=O)Nc1ccc(C2CC(=O)Nc3ccccc3S2)cc1` (stereo not drawn), in test [2], the pIC50 was below 4.00.

As for `C=CC(=O)N1C(=O)CC(c2ccc(C#N)cc2)Sc2ccccc21` (stereo not drawn), the negative logarithm of the IC50 (pIC50) in the test on HL-60 is 3.94; in the test with Raji, 4.07; in test [2] it was 5.21; in the test on MOLT-4, 4.05; in the test with NB-4 it was 4.21. In test [1], the inhibition is 92.9%.

As to `C=CC(=O)N1C(=O)CC(c2cccc(Cl)c2)Sc2ccccc21` (stereo not drawn), the negative logarithm of the IC50 (pIC50) with HL-60 was 4.03; with Raji it was 4.33; in test [2] it was 5.40; in the test on MOLT-4 it was 4.11; in the test on NB-4, 4.50.

Take `C=CC(=O)N1C(=O)CC(c2ccc(C)cc2)Sc2ccccc21` (stereo not drawn): the pIC50 with HL-60 is 4.03; with Raji, 4.12; in test [2] it was 5.32; in the test with MOLT-4 it was 4.06; in the test with NB-4, 4.43. Also, the inhibition in test [1] was found to be 30%.

As for `C=CC(=O)N1C(=O)CC(c2ccc(C(F)(F)F)cc2)Sc2ccccc21` (stereo not drawn), the pIC50 was 3.97 in the test on HL-60; 4.32 in the test on Raji; 4.82 in test [2]; 4.12 with MOLT-4; 4.41 in the test with NB-4. Also, the inhibition in test [1] is 20%.

Consider `C=CC(=O)N1C(=O)CC(c2ccc([N+](=O)[O-])cc2)Sc2ccccc21` (stereo not drawn), for which the negative logarithm of the IC50 (pIC50) in the test on HL-60 is 3.97; in the test on Raji, 4.46; in test [2], 5.12; in the test with MOLT-4, 4.04; in the test on NB-4, 4.42. Also, the inhibition in test [1] came out at 50.7%.

On to `C=CC(=O)N1C(=O)CC(c2ccc(OC)cc2)Sc2ccccc21` (stereo not drawn), for which the pIC50 in the test on HL-60 is 4.04; in the test with Raji it was 4.36; in test [2], 5.21; in the test on MOLT-4 it was 4.08; with NB-4, 4.48.

`C=CC(=O)NCCN1C(=O)CC(c2ccccc2)Sc2ccccc21` (stereo not drawn): the pIC50 in test [2] was below 4.00.

For the compound `C=CC(=O)N1C(=O)CC(c2ccc(-c3ccccc3)cc2)Sc2ccccc21` (stereo not drawn), the pIC50 was 3.93 in the test with HL-60; 4.25 with Raji; 5.24 in test [2]; 4.01 in the test with MOLT-4; 4.24 with NB-4. In addition, the inhibition in test [1] turned out to be 13.4%.

For `C=CC(=O)N1C(=O)CC(c2ccccc2Cl)Sc2ccccc21` (stereo not drawn), the pIC50 was 4.04 in the test on HL-60; 4.30 in the test on Raji; 5.60 in test [2]; 4.10 in the test on MOLT-4; 4.47 in the test with NB-4. For the same compound, in test [1], the inhibition worked out at 61.8%.

Turning to `C=CC(=O)N1C(=O)CC(c2ccc(N3CCOCC3)cc2)Sc2ccccc21` (stereo not drawn), the pIC50 in the test with HL-60 is 4.01; in the test with Raji, 4.25; in test [2] it was 4.82; in the test on MOLT-4 it was 4.19; with NB-4 it was 4.37.

Turning to `C=CC(=O)N1C(=O)CCSc2ccccc21`, the pIC50 in the test with HL-60 was 4.35; in the test with Raji, 3.24; in test [2], 4.77; in the test on MOLT-4 it was 3.25; with NB-4, 4.65.

As for `C=CC(=O)N1C(=O)CC(C)Sc2ccccc21` (stereo not drawn), the pIC50 with HL-60 is 3.70; in the test with Raji it was 3.08; in test [2] it was 4.70; with MOLT-4, 3.14; with NB-4, 3.64.

With `[Cl-].[Li+]` [CHLOROLITHIUM], the pIC50 in the test with NB4-DR1 was 1.37; in the test with NB-4, 2.27.
